In article PMC10464600 (ACS chemical biology, 2022):

How the values were obtained:
1483 HNSCC cells = test: Cell imaging assay, fluorescence microscopy; format: cell-based
In short: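 1483 HNSCC cells in HBSS/Tyrode's, grown to 50% confluency, given 200 nM probe for 0.25 h at 37 °C, washed three times, imaged (propidium iodide filter, 0.5 s exposure, gain 2) at 0.5 and 3 h post-addition. Intensity read at 586/607 nm. Triplicates; Welch-corrected unpaired t test, error as standard error.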

[1] = system: ROS in carrageenan-induced inflamed footpad; test: Chemiluminescence imaging of ROS in carrageenan-induced footpad inflammation; format: in vivo, C57BL/6 mice; conditions: luminol 5 mg/kg i.v.
Photophysical properties = format: physicochemical
In short: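 Samples were diluted to 1 μM and scanned on a photon-counting fluorometer in a 10 x 4 mm cuvette at 25 °C, with excitation/emission spectra recorded in triplicate. Quantum yield was taken relative to a reference fluorophore standard. Extinction coefficient came from absorbance spectra (10 mm pathlength) at 10, 8, 6, 4 and 2 μM dilutions.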

mCOX-2 = target: T1, mCOX-2 (Mus musculus, UniProt Q05769); test: Purified COX-2 isozyme inhibition, TLC assay with [1-14C]arachidonic acid; format: biochemical; conditions: read-out: IC50, inhibition of COX-2, 14C-arachidonic acid substrate
T1 sequence (Q05769 18-604): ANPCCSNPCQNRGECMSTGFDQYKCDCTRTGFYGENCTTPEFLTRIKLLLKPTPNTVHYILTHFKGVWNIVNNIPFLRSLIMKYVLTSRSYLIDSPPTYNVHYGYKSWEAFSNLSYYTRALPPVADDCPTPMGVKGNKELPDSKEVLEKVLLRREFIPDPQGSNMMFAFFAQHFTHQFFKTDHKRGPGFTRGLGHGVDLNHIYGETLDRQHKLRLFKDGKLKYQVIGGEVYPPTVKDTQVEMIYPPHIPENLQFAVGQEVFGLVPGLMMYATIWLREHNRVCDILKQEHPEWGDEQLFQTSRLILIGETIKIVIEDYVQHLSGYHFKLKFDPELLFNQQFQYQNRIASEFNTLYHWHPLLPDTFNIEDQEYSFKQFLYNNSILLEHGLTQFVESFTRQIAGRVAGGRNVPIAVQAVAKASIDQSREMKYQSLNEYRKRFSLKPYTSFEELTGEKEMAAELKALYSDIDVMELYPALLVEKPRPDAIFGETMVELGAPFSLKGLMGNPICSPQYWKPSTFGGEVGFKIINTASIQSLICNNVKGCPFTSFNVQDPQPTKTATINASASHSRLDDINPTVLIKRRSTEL

[2] = target: T2, COX-2 in 1483 HNSCC cells (Homo sapiens, UniProt P35354); test: Cell-based COX-2 inhibition assay in intact 1483 HNSCC cells; conditions: read-out: IC50, cellular COX-2 inhibition
T2 sequence (P35354 18-604): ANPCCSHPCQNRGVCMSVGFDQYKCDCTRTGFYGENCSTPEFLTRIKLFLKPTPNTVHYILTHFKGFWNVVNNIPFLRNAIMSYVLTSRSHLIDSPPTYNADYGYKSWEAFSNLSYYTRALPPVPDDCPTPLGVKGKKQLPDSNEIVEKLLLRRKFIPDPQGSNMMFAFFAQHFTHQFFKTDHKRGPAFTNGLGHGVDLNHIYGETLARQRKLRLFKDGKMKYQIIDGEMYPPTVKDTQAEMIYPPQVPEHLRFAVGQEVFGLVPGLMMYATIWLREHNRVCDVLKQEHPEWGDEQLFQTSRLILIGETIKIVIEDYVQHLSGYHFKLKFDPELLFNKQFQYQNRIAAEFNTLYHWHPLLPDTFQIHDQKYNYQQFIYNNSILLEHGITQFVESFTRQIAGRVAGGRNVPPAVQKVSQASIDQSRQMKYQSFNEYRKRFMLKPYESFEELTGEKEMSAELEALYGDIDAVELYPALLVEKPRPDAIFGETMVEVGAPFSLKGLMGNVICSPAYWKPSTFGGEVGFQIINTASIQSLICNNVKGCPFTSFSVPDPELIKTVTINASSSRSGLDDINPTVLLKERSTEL

[3] = In vivo pharmacokinetic assay, plasma concentration by LC-MS; conditions: CD-1 mice, 10 mg/kg i.p.
[4] = system: COX-2 and ROS in carrageenan-induced inflamed footpad; test: Fluorescence imaging of carrageenan-induced footpad inflammation; format: in vivo, C57BL/6 mice
[5] = 200 nM, 1483 HNSCC cells, after washout

Cc1ccc(-c2cc(C(F)(F)F)nn2-c2ccc(S(N)(=O)=O)cc2)cc1 [celecoxib, reference compound]
effect of preincubation on fluorocoxib Q-H labeling of 1483 HNSCC cells (1483 HNSCC cells; pretreatment before fluorocoxib Q-H): blocked

Nc1cccc2c(=O)[nH][nH]c(=O)c12 [luminol]
fold luminescence, inflamed versus control footpads [1]: 12 fold
chemiluminescence emission in inflamed footpads (mean ± sd) ([1]; 6 h after carrageenan, n = 8, p < 0.0004): 1251.5 ± 94.9

COc1ccc2c(c1)c(CC(=O)NCCCCNC(=O)c1ccc(C3=c4cc5c6c(c4Oc4c3cc3c7c4CCCN7CCC3)CCC[N+]=6CCC5)c(C(=O)O)c1)c(C)n2C(=O)c1ccc(Cl)cc1 [FA, fluorocoxib A, reference compound]
extinction coefficient (ε) (Photophysical properties; at 579 nm): 45 mM⁻¹ cm⁻¹
quantum yield (Φfl) (Photophysical properties; at 602 nm, FA used as standard for comparison): 0.93

fluorocoxib Q [FQ]
IC50 (mCOX-2): 330 nM
IC50 [2]: 280 nM
extinction coefficient (ε) (Photophysical properties; at 586 nm): < 0.4 mM⁻¹ cm⁻¹
quantum yield (Φfl) (Photophysical properties; at 607 nm): < 0.19
plasma half-life [3]: exceeds 24 h
fold increase in fluorescence, inflamed over non-inflamed footpads ([4]; 5 mg/kg i.p., imaging 24 h post-injection, average): 9 fold
fluorescence in inflamed footpad (mean ± sd) ([4]; 5 mg/kg i.p., imaging 24 h post-injection, n = 8, p < 0.001): 7.84x10^8 ± 1.25x10^8
background signal in non-inflamed footpad ([4]; wild-type C57BL/6 mice, FQ versus CF3-FA): extremely low background signal
cell fluorescence at 0.5 h post-addition (1483 HNSCC cells; [5]): low fluorescence intensity
cell fluorescence at 3 h post-addition (1483 HNSCC cells; [5]): strong fluorescence

fluorocoxib Q-H [FQ-H]
IC50 (mCOX-2): 240 nM
IC50 [2]: 260 nM
extinction coefficient (ε) (Photophysical properties; at 586 nm): 44 mM⁻¹ cm⁻¹
quantum yield (Φfl) (Photophysical properties; at 607 nm): 0.90
fluorescence labeling of 1483 HNSCC cells (1483 HNSCC cells; fluorocoxib Q-H alone, after repetitive washing): strong perinuclear fluorescence
